This is an account of results in PubChem BioAssay AID1424 (The Scripps Research Institute Molecular Screening Center, 2008).

Hit rate of the full screen: of about 220,000 compounds, about 390 (0.18%) were called active. The full list was thinned out, with actives kept by preference. A number with no mark means an inactive call.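 The calls were made as follows: active = activation above its plate's cutoff, the mean activation of test wells on that plate plus 3 SD (cut at about 19% in these data); inactive = the rest.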

The subject of the assay is transient receptor potential cation channel N1 (TRPN1/NompC), Danio rerio. Nature of the assay: zebrafish TRPN1 channel agonists, primary screen, cell-based, HEK293, calcium fluorescence (AID 1424).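 Also: 0% = DMSO alone and 100% = 87 µM carbachol.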 The conditions noted are these: HEK293 zebrafish TRPN1-YFP, Fluo-8 calcium fluorescence; at 3 µM; hits give high values; 100% = response to 87 µM carbachol. In short, it runs like this: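 Material: zebrafish TRPN1-YFP in HEK293 cells. Doses: one dose of 3 µM, 0.3% DMSO. Incubation: dye 1 h 37 °C plus 30 min RT. Measured by: intracellular calcium fluorescence with Fluo-8.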
Turning to `Cc1cc(C)c2[nH]c(=O)c(CN(Cc3ccccc3)C(=S)NCCCN(C)C)cc2c1`, the activation was -0.96%.

As for `O=C(O)CCC(=O)Nc1nc2ccc([N+](=O)[O-])cc2s1`, the activation is -0.08%.

For `CCc1nc2ccccc2c(C(=O)NCc2ccc(OC)cc2)c1C`, the activation is -0.1%.

Regarding `CN(C)CCOCCOc1ccc(Cl)c2ccccc12`, the activation is 1.52%.

In the case of `NS(=O)(=O)c1ccc(NC(=O)COC(=O)c2cc3ccccc3oc2=O)cc1`, the activation is 0.38%.

On to `O=c1[nH]c2c(c(=O)n1Cc1ccccc1)CCC2`, for which the activation is -0.42%.

In the case of `Cc1cccn2c(=O)c(/C=C3\SC(=S)N(CC(C)C)C3=O)c(NCCCOC(C)C)nc12`, the activation is 1.73%.

On to `COc1cc(NC(=O)c2ccccc2NS(=O)(=O)c2ccc(Cl)s2)cc(OC)c1`, for which the activation is 21% (active).

Turning to `COCCN(Cc1nc(-c2ccc(C(F)(F)F)cc2)no1)C(C)C`, the activation was 0.76%.

As for `O=S(=O)(/N=C(/Nc1ccccc1)c1ccccc1)c1cccs1`, the activation is -0.34%.

`O=C(/C=C/c1cccs1)NCc1cccnc1`: the activation was 0.53%.

For the molecule `COc1cc(/C=N\Nc2nc(-c3cccs3)c(NC(C)=O)s2)ccc1O`, the activation is 0.7%.

With `C=CCNC(=O)c1ccccc1NC(=O)c1ccc(Cl)c(S(=O)(=O)Nc2cccc(C)c2C)c1`, the activation was 1.27%.

`O=C(CCNC(=O)Cn1ccc2ccccc2c1=O)NCCC1=CCCCC1`: the activation was -0.5%.

As for `CC(C)c1ccc(NC(=S)NC2CC3C=CC2C3)cc1` (stereo not given), the activation was 1.72%.

Regarding `N#C/C(=C/c1ccc(N2CCCCC2)o1)C(=O)NCCc1c[nH]c2ccccc12`, the activation is 29.5% (active).

In the case of `Cn1cnc(C(F)(F)F)c1-c1ccc([N+](=O)[O-])cc1`, the activation was -1.25%.

Take `O=C(c1snnc1-c1ccccc1)N1CCOCC1`: the activation was -0.06%.

Take `Cc1ccc(CN(C)CC(=O)Nc2cccc([N+](=O)[O-])c2)o1`: the activation was -1.16%.

With `Cc1cccc(C)c1Nc1c(-c2ccccc2O)nc2ncccn12`, the activation is 1.43%.

In the case of `COc1c(C)cc(C(=O)C2CCCN(S(=O)(=O)c3c(C)noc3C)C2)cc1C` (stereo not given), the activation was -0.64%.

Turning to `COc1ccc(C(=O)N/N=C2\CCS(=O)(=O)c3ccc(F)cc32)cc1OC`, the activation is 2.13%.

For `CONc1nc2nonc2nc1NOC`, the activation is 2.6%.

Consider `NC(=O)CC[C@@H]1NC(=O)[C@@H]2CCCN2C(=O)c2cc([N+](=O)[O-])cc(F)c2NCCC[C@@H](C(N)=O)NC1=O`, for which the activation is 1.08%.

With `O=C(COC(=O)c1c2c(nc3ccccc13)/C(=C\c1cccs1)CCC2)Nc1ccccc1Cl`, the activation is -1.63%.

Take `CCc1ccc(NC(=O)C(C)OC(=O)/C=C/c2cccc([N+](=O)[O-])c2)cc1` (stereo not given): the activation is 2.04%.

Turning to `CCn1c(=S)[nH]c2sc3c(c2c1=O)CCCCC3`, the activation is 0.92%.

Regarding `COC(=O)C1=NN(c2ccccc2)C2C(=O)N(c3ccccc3OC)C(=O)C12` (stereo not given), the activation is -0.87%.

As for `O=C(N1CCCCC1)N1CCN(C(=O)N2CCCCC2)CC1`, the activation is 1.43%.

As to `Cc1cc(C)n(Cc2cnc(N3CCOCC3)s2)n1`, the activation is 0.48%.

Turning to `CC(=O)Nc1ccc(S(=O)(=O)NC2(C(F)(F)F)C(=O)Nc3c2c(=O)[nH]c(=O)n3Cc2ccccc2)cc1` (stereo not given), the activation is 2.33%.

Turning to `CC1CN(CCCOc2ccccc2-c2ccccc2)CC(C)O1` (stereo not given), the activation is -1.64%.

With `Cc1ccc(NC(=O)Nc2nnc(-c3ccncc3)s2)cc1`, the activation was 20.7% (active).

With `Cc1nn(C)cc1N1C(=O)c2cccc3c(N)ccc(c23)C1=O`, the activation was 23.7% (active).

In the case of `CCN1/C(=C\c2ccc3ccccc3[n+]2CC)Sc2cc(C)ccc21`, the activation is 38.4% (active).

`O=C1NCC(=O)N(Cc2ccccc2)/C1=C/c1ccccc1`: the activation was 0.65%.

As for `CCN1/C(=C/c2ccc3ccc(C)cc3[n+]2CC)Sc2ccccc21`, the activation was 30.7% (active).

On to `Cc1ccccc1NC(=S)NNC(=O)c1cccc(Br)c1`, for which the activation is 2.03%.

Consider `Cc1cc2nc3c(=O)n(Cc4ccccc4)c(=O)[nH]c3nc2cc1N`, for which the activation is 37.4% (active).

In the case of `O=C(O)CCN(Cc1ccccc1)S(=O)(=O)c1c(Cl)cccc1Cl`, the activation was 0.3%.

With `CCO/N=C(/C)c1c(O)cc(-c2ccccc2)n(-c2ccccc2)c1=O`, the activation was 0.61%.

Consider `CCOc1cc(/C=C2/C(=N)N3OC(C)=CC3=NC2=O)ccc1OC`, for which the activation was -0.5%.

Take `CC(C)(C)NC(=O)CN(C(=O)c1csnn1)c1ccccc1-c1ccccc1`: the activation is 1.04%.

For `C=CCNC(=S)N1CCc2[nH]c3ccccc3c2C1`, the activation is 0.61%.

`COC(=O)c1cc(NC(=O)Cc2ccccc2[N+](=O)[O-])ccc1Cl`: the activation was -1.23%.

`COc1ccc(/C=N/NC(=O)C(C)N(c2ccc(OC)cc2)S(C)(=O)=O)cc1` (stereo not given): the activation is 0.5%.

For `CCN1CCC2(CC1)N=C(c1ccc(F)cc1)C(=S)N2C(=O)c1ccc(C)cc1`, the activation is -0.33%.

As to `O=C(Nc1nncs1)c1ccccc1NS(=O)(=O)c1cccs1`, the activation is -0.5%.

Take `CC(NC(=O)COC(=O)c1cc(=O)[nH]c2ccccc12)c1ccccc1` (stereo not given): the activation was 2.26%.

For the molecule `CC(C)(c1ccccc1)c1ccc(OCCN)cc1`, the activation was 2.87%.

As to `CCN1CCN(CCNC(=O)c2ccc(/C=C3/Sc4ccccc4N(Cc4cccc(C)c4)C3=O)cc2)CC1`, the activation is 4.77%.

As to `COc1cc(NC(=S)NCCSc2ccc(C)cc2)cc(OC)c1`, the activation was -3.08%.

Consider `COc1cc(-c2cc(C(=O)OCC(=O)Nc3ccc4c(c3)OCO4)c3ccccc3n2)cc(OC)c1OC`, for which the activation is -1.87%.

`CCCCCCCCCOC1OC(CO)C(O)C(O)C1NC(C)=O` (stereo not given): the activation was 1.72%.

Turning to `CC1=CC2=NC(=O)/C(=C/c3coc4ccccc4c3=O)C(=N)N2O1`, the activation is 35.5% (active).

Regarding `CN(C)C=NC(=O)c1cccn1-c1ncc(C(F)(F)F)cc1Cl`, the activation is -0.1%.

`O=C(NCCc1c[nH]c2ccccc12)C(=O)NCC1CCCO1` (stereo not given): the activation is 0.46%.

Take `O=C(CCc1ccccc1)Nc1ncc([N+](=O)[O-])s1`: the activation is 9.35%.

With `COc1ccc(N2C(=O)c3cccc4cccc(c34)C2=O)nn1`, the activation is -0.39%.

With `CCOC(=O)COc1nc(C)cc(C(F)(F)F)c1C#N`, the activation was -0.81%.

As to `CC#CC[N+](C)(C)CCCCCC`, the activation is -0.58%.

In the case of `CN(C)c1ccnc2sc(C(=O)c3ccccc3)c(N)c12`, the activation was -2.41%.

For `O=C(COC(=O)c1ccco1)NCc1ccc(Cl)cc1`, the activation is 0.49%.

On to `CSc1cccc(NC(=S)N(Cc2ccccc2)Cc2ccccn2)c1`, for which the activation was -0.2%.

Consider `C=C(C)CNC(=S)N/N=C/c1ccccc1OCC(=O)O`, for which the activation was 1.26%.

As for `O=C1CC(N2CCN(c3ccc(F)cc3)CC2)C(=O)N1c1ccccc1` (stereo not given), the activation was 0.96%.

Consider `COc1ccc(C(=O)N/N=C(\C)CC(=O)Nc2ccc(Cl)cn2)cc1`, for which the activation was -1.34%.

Take `CCOc1ccc(-n2c(O)c(/C=N/c3ccnn3Cc3ccncc3)c3ccccc3c2=O)cc1`: the activation is 0.39%.

Regarding `NS(=O)(=O)c1ccc(NC(=O)COC(=O)c2c3c(nc4ccccc24)/C(=C\c2ccc4c(c2)OCO4)CCC3)cc1`, the activation was 47.9% (active).

As for `CC(C)(C)c1cnnn1-c1ccc([N+](=O)[O-])cc1`, the activation was 1.54%.

On to `Nc1c(C(=O)c2cccs2)sc2nsc(SCCN3CCCCC3)c12`, for which the activation was 33.7% (active).

As to `COc1cc(OC)c(C(=O)NC2CCCCCC2)cc1OC`, the activation was 32.1% (active).

As to `Cn1ccs/c1=N\S(=O)(=O)c1ccc(C(C)(C)C)cc1`, the activation is 1.16%.

Take `COc1cc(C(=O)OC(C)C(=O)NCC2CCCCC2)cc(NC(=O)c2ccco2)c1OC` (stereo not given): the activation is -0.78%.

`COC(=O)c1ccc(C(NC(=O)OCc2ccccc2)/C(C)=C/[C@@H](C)C(=O)NCc2ccc(OC)c(OC)c2)cc1` (stereo not given in full): the activation is -0.55%.
